Data from ChEMBL document CHEMBL2169850, “3,6-bis(3-alkylguanidino)acridines as DNA-intercalating antitumor agents” (Eur J Med Chem, 2012).
The source made the active and inactive calls. The calls are words filed in the database; no cut-off is given here.

Tests used:
[1] = tested on: HL-60; experiment: Cell cycle arrest in human HL60 cells assessed as accumulation at S phase at 15 uM incubated for 24 hrs by flow cytometry (reference value: 44.41 +/- 0.77%); format: functional
[2] = tested on: HL-60; experiment: Antiproliferative activity against human HL60 cells assessed as cell number at 5 uM incubated for 72 hrs by Coulter counting method; format: functional
How it was run: (§1)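 HL-60 cells in RPMI with 10% heat-inactivated FCS, antibiotics and amphotericin, 37 °C, 5% CO2, seeded in 60 mm dishes. Compound added at 5, 15 or 25 µM for 24, 48 or 72 h. Absolute cell counts taken by Coulter counter and expressed as percentage of untreated control. Mean ± SD of at least three independent experiments; one-way ANOVA with Tukey test, p < 0.05.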

[3] = tested on: HL-60; experiment: Cell cycle arrest in human HL60 cells assessed as accumulation at G1 phase at 25 uM incubated for 48 hrs by flow cytometry (reference value: 38.29 +/- 0.22%); format: functional
[4] = tested on: HL-60; experiment: Cell cycle arrest in human HL60 cells assessed as accumulation at G1 phase at 25 uM incubated for 24 hrs by flow cytometry (reference value: 35.96 +/- 1.63%); format: functional
[5] = tested on: HL-60; experiment: Induction of apoptosis in human HL60 cells at 5 to 25 uM incubated for 48 hrs by AnnexinV/propidium iodide staining method; format: functional, cell-based
How it was run: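 HL-60 cells (1.5 × 10^5) were treated at 5–25 µM for 24, 48 or 72 h and harvested. They were stained with Annexin V-FITC for 10 min in HEPES/CaCl2/NaCl binding buffer, washed, briefly stained with PI (1 mg/mL) and analysed by flow cytometry for apoptosis and necrosis. Mean ± SD, n ≥ 3.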

[6] = tested on: HL-60; experiment: Cell cycle arrest in human HL60 cells assessed as accumulation at G2/M phase at 5 uM incubated for 24 hrs by flow cytometry (reference value: 19.62 +/- 0.96%); format: functional
[7] = tested on: HL-60; experiment: Cell cycle arrest in human HL60 cells assessed as accumulation at G2/M phase at 25 uM incubated for 72 hrs by flow cytometry (reference value: 12.68 +/- 3.21%); format: functional
[8] = tested on: HL-60; experiment: Cell cycle arrest in human HL60 cells assessed as accumulation at S phase at 5 uM incubated for 72 hrs by flow cytometry (reference value: 40.30 +/- 3.15%); format: functional
[9] = tested on: HL-60; experiment: Drug uptake in human HL60 cells with necrotic morphology at 50 uM incubated for 18 hrs by fluorescence microscopy; format: ADME, cell-based; details: hl-60, 18 h
How it was run: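 HL-60 cells were treated with 50 µM compound for 18 h, washed with PBS, resuspended in HBSS and mounted as native slides. Cells were imaged by inverted fluorescence microscopy at 40×, with excitation 360/40 and emission 470/40. The fluorescence channel was merged with brightfield images.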

[10] = tested on: HL-60; experiment: Cell cycle arrest in human HL60 cells assessed as accumulation at G2/M phase at 25 uM incubated for 24 hrs by flow cytometry (reference value: 19.62 +/- 0.96%); format: functional
[11] = tested on: Nucleic Acid; experiment: Binding affinity to calf thymus DNA by spectrofluorimetric titration assay; format: nucleic-acid assay; details: Bos taurus
How it was run: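 Fluorescence titration at 25 °C in 0.01 M Tris, pH 7.4. Compound (9.58 × 10^-6 M) was titrated with ctDNA from 0 to 2.57 × 10^-4 M bp, excited at 384 nm, and emission recorded from 400 to 600 nm. K and n were obtained from McGhee–von Hippel fits of Scatchard data.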

[12] = tested on: HL-60; experiment: Cell cycle arrest in human HL60 cells assessed as accumulation at S phase at 5 uM incubated for 24 hrs by flow cytometry (reference value: 44.41 +/- 0.77%); format: functional
[13] = tested on: HL-60; experiment: Antiproliferative activity against human HL60 cells assessed as cell number at 25 uM incubated for 72 hrs by Coulter counting method; format: functional; how it was run: as §1
[14] = tested on: Nucleic Acid; experiment: Binding affinity to Escherichia coli pUC19 DNA assessed as reduction in DNA mobility to 5 to 80 uM by EMSA; format: nucleic-acid assay
How it was run: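 Supercoiled pUC19 plasmid incubated with compound at 5, 20, 40, 60 or 80 µM. Native agarose gel electrophoresis run with no ethidium bromide in the gel; band mobility was then read.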

[15] = tested on: HL-60; experiment: Cell cycle arrest in human HL60 cells assessed as accumulation at S phase at 5 uM incubated for 48 hrs by flow cytometry (reference value: 45.29 +/- 1.23%); format: functional
[16] = tested on: Nucleic Acid; experiment: Binding affinity to calf thymus DNA assessed as hypochromacity at 12.8 uM by UV-visible absorption spectroscopy; details: Bos taurus
[17] = tested on: HL-60; experiment: Cell cycle arrest in human HL60 cells assessed as accumulation at G2/M phase at 15 uM incubated for 48 hrs by flow cytometry (reference value: 16.42 +/- 1.03%); format: functional
[18] = tested on: HL-60; experiment: Antiproliferative activity against human HL60 cells assessed as cell number at 15 uM incubated for 24 hrs by Coulter counting method; format: functional; how it was run: as §1
[19] = tested on: HL-60; experiment: Cell cycle arrest in human HL60 cells assessed as accumulation at G1 phase at 15 uM incubated for 48 hrs by flow cytometry (reference value: 38.29 +/- 0.22%); format: functional
[20] = tested on: HL-60; experiment: Cell cycle arrest in human HL60 cells assessed as accumulation at S phase at 25 uM incubated for 72 hrs by flow cytometry (reference value: 40.30 +/- 3.15%); format: functional
[21] = tested on: HL-60; experiment: Cell cycle arrest in human HL60 cells assessed as accumulation at G2/M phase at 25 uM incubated for 48 hrs by flow cytometry (reference value: 16.42 +/- 1.03%); format: functional
[22] = tested on: HL-60; experiment: Cell cycle arrest in human HL60 cells assessed as accumulation at G2/M phase at 5 uM incubated for 72 hrs by flow cytometry (reference value: 12.68 +/- 3.21%); format: functional
[23] = tested on: HL-60; experiment: Antiproliferative activity against human HL60 cells assessed as cell number at 5 uM incubated for 24 hrs by Coulter counting method; format: functional; how it was run: as §1
[24] = tested on: HL-60; experiment: Induction of mitochondrial membrane dissipation in human HL60 cells at 5 to 25 uM incubated for 24 to 72 hrs by FACS assay; format: functional
How it was run: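 HL-60 cells (5 × 10^5) were treated 24, 48 or 72 h, washed in HBSS and loaded with TMRE for 20 min at 37 °C in the dark. TMRE fluorescence in FL2 was read by flow cytometry, with 1 × 10^4 gated cells per sample. Result is the percentage of cells with decreased fluorescence (dissipated MMP). Mean ± SD, n ≥ 3.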

[25] = tested on: Nucleic Acid; experiment: Binding affinity to calf thymus DNA at 6.5 uM by CD spectroscopy; format: nucleic-acid assay; details: Bos taurus
How it was run: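 CD spectra were recorded in 1 mm quartz cuvettes in 0.01 M Tris, pH 7.4, with 6.52 µM compound and ctDNA. Each spectrum is the mean of three scans after buffer background subtraction.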

[26] = tested on: HL-60; experiment: Cell cycle arrest in human HL60 cells assessed as accumulation at G2/M phase at 15 uM incubated for 72 hrs by flow cytometry (reference value: 12.68 +/- 3.21%); format: functional
[27] = tested on: HL-60; experiment: Cell cycle arrest in human HL60 cells assessed as accumulation at G1 phase at 5 uM incubated for 24 hrs by flow cytometry (reference value: 35.96 +/- 1.63%); format: functional
[28] = tested on: HL-60; experiment: Cell cycle arrest in human HL60 cells assessed as accumulation at S phase at 25 uM incubated for 24 hrs by flow cytometry (reference value: 44.41 +/- 0.77%); format: functional

| SMILES | Activity [1] | Activity [2] [%] | Activity [3] | Activity [4] | Activity [5] | Activity [6] | Activity [7] | Activity [8] | Drug uptake [9] | Activity [10] | K [11] [×10⁵ /M] | Activity [12] | Activity [13] [%] | Activity [14] | Activity [15] | Activity [16] [%] | Activity [17] | Activity [18] [%] | Activity [19] | Activity [20] | also measured |
| --- | --- | --- | --- | --- | --- | --- | --- | --- | --- | --- | --- | --- | --- | --- | --- | --- | --- | --- | --- | --- | --- |
| CCNC(=N)Nc1ccc2cc3ccc(NC(=N)NCC)cc3nc2c1.Cl.Cl.O | inactive | 79.32 | inactive | inactive | inactive | inactive | inactive | inactive | Active | inactive | 5.26 | inactive | 94.84 | Active | inactive | 23 | inactive | 78.95 | inactive | inactive | Activity [21]: inactive; Activity [22]: inactive; Activity [23]: 71.7%; Activity [24]: inactive; Activity [25]: Active; Activity [26]: inactive; Activity [27]: inactive; Activity [28]: inactive |
| CCCCCCNC(=N)Nc1ccc2cc3ccc(NC(=N)NCCCCCC)cc3nc2c1.Cl.Cl.O | 46.58% | 57.54 | 65.72% | 51.52% | Active | 16.37% | 3.91% | 43.6% | Active | 10.37% | 1.25 | 47.31% | 20.46 | inactive | 43.54% | 42 | 8.11% | 74.49 | 64.37% | 22.5% | Activity [21]: 6.51%; Activity [22]: 7.47%; Activity [23]: 73.7%; Activity [24]: 70%; Activity [25]: Active; Activity [26]: 5.85%; Activity [27]: 36.31%; Activity [28]: 38.11% |
